Experimental data as given in ChEMBL document CHEMBL2169868, “Flavone-based novel antidiabetic and antidyslipidemic agents” (J Med Chem, 2012).
Calls of active or inactive are those of the source. No cut-off for these calls is given here.

What was measured:
Syrian golden hamster [1] = test: Antidyslipidemic activity in high fructose and high-fat diet fed dyslipidemic Syrian golden hamster model assessed as reduction in LDL-cholesterol level at 30 mg/kg/day, po for 7 day, po; type: functional, Mesocricetus auratus; set-up: scale not given: the % may be the effect or the level left
In short: (§1)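 Syrian golden hamsters fed high-fructose high-fat diet; oral dosing in 1% gum acacia at 10, 30, 100 mg/kg (or 25 mg/kg) for 7 days, sham control given vehicle; plasma TG, cholesterol, LDL-C, HDL-C, glycerol and NEFA (kits), lipoprotein lipase activity and body weight; % change versus HFD control, six hamsters per group.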

Rattus norvegicus [2] = test: Antihyperlipidemic activity in Triton-induced dyslipidemic Wistar rat model assessed as reduction in cholesterol level at 100 mg/kg, po; type: functional; set-up: scale not given: the % may be the effect or the level left
In short: (§2)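 Male Wistar rats, 8−10 weeks, about 160 g, fed normal pellet diet. Triton X-100 given at 400 mg/kg ip; compound given orally in 1% gum acacia. Retro-orbital blood taken 18 h after Triton and serum separated at 1500g for 10 min. TG and cholesterol measured by kit. Mean % change versus dyslipidemic control, 5 animals.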

Rattus norvegicus [3] = test: Antidiabetic activity in sucrose challenged streptozotocin-induced diabetic Sprague-Dawley rat model assessed as reduction in glucose levels at 100 mg/kg, po measured after 24 hrs; type: functional
Syrian golden hamster [4] = test: Antidyslipidemic activity in high fructose and high-fat diet fed dyslipidemic Syrian golden hamster model assessed as increase in lipoprotein lipase level at 30 mg/kg/day, po for 7 day, po; type: functional, Mesocricetus auratus; in short: as §1
Syrian golden hamster [5] = test: Antidyslipidemic activity in high fructose and high-fat diet fed dyslipidemic Syrian golden hamster model assessed as reduction in LDL-cholesterol level at 25 mg/kg/day for 7 days; type: functional, Mesocricetus auratus; set-up: scale not given: the % may be the effect or the level left; in short: as §1
Syrian golden hamster [6] = test: Antidyslipidemic activity in high fructose and high-fat diet fed dyslipidemic Syrian golden hamster model assessed as reduction in body weight at 100 mg/kg/day for 7 days; type: functional, organism-based; settings: Mesocricetus auratus; in short: as §1
Rattus norvegicus [7] = test: Antidiabetic activity in sucrose loaded Wistar rat model assessed as reduction in glucose levels at 100 mg/kg, po; type: functional; set-up: scale not given: the % may be the effect or the level left
Syrian golden hamster [8] = test: Antidyslipidemic activity in high fructose and high-fat diet fed dyslipidemic Syrian golden hamster model assessed as reduction in triglyceride level at 30 mg/kg/day, po for 7 day, po; type: functional, Mesocricetus auratus; set-up: scale not given: the % may be the effect or the level left
In short: (§3)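 HFD-fed Syrian golden hamsters, six per group, fed a high-fructose diet. Oral dosing in 1% gum acacia for 7 days. Sham group received vehicle. Plasma TG was measured and body weight tracked. Results given as % change versus HFD control.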

Rattus norvegicus [9] = test: Antihyperlipidemic activity in Triton-induced dyslipidemic Wistar rat model assessed as reduction in triglyceride level at 100 mg/kg, po; type: functional; set-up: scale not given: the % may be the effect or the level left; in short: as §2
Syrian golden hamster [10] = test: Antidyslipidemic activity in high fructose and high-fat diet fed dyslipidemic Syrian golden hamster model assessed as reduction in LDL-cholesterol level at 100 mg/kg/day for 7 days; type: functional, Mesocricetus auratus; set-up: scale not given: the % may be the effect or the level left; in short: as §1
Syrian golden hamster [11] = test: Antidyslipidemic activity in high fructose and high-fat diet fed dyslipidemic Syrian golden hamster model assessed as reduction in triglyceride level at 25 mg/kg/day for 7 days; type: functional, Mesocricetus auratus; set-up: scale not given: the % may be the effect or the level left; in short: as §3
Syrian golden hamster [12] = test: Antidyslipidemic activity in high fructose and high-fat diet fed dyslipidemic Syrian golden hamster model assessed as reduction in glycerol level at 30 mg/kg/day, po for 7 day, po; type: functional, Mesocricetus auratus; set-up: scale not given: the % may be the effect or the level left; in short: as §1
Rattus norvegicus [13] = test: Antihyperlipidemic activity in Triton-induced dyslipidemic Wistar rat model assessed as reduction in phospholipid level at 100 mg/kg, po; type: functional; set-up: scale not given: the % may be the effect or the level left; in short: as §2
Syrian golden hamster [14] = test: Antidyslipidemic activity in high fructose and high-fat diet fed dyslipidemic Syrian golden hamster model assessed as reduction in triglyceride level at 100 mg/kg/day for 7 days; type: functional, Mesocricetus auratus; set-up: scale not given: the % may be the effect or the level left; in short: as §1
Syrian golden hamster [15] = test: Reduction in body weight in high fructose and high-fat diet fed dyslipidemic Syrian golden hamster model at 30 mg/kg/day, po for 7 days; type: functional, Mesocricetus auratus; set-up: scale not given: the % may be the effect or the level left; in short: as §3
Rattus norvegicus [16] = test: Antidiabetic activity in sucrose challenged streptozotocin-induced diabetic Sprague-Dawley rat model assessed as reduction in glucose levels at 100 mg/kg, po measured after 5 hrs; type: functional; set-up: scale not given: the % may be the effect or the level left
Syrian golden hamster [17] = test: Antidyslipidemic activity in high fructose and high-fat diet fed dyslipidemic Syrian golden hamster model assessed as reduction in NEFA level at 30 mg/kg/day, po for 7 day, po; type: functional, Mesocricetus auratus; set-up: scale not given: the % may be the effect or the level left; in short: as §1
Syrian golden hamster [18] = test: Antidyslipidemic activity in high fructose and high-fat diet fed dyslipidemic Syrian golden hamster model assessed as reduction in body weight at 25 mg/kg/day for 7 days; type: functional, Mesocricetus auratus; set-up: scale not given: the % may be the effect or the level left; in short: as §1
Syrian golden hamster [19] = test: Antidyslipidemic activity in high fructose and high-fat diet fed dyslipidemic Syrian golden hamster model assessed as increase in HDL-cholesterol level at 30 mg/kg/day, po for 7 day, po; type: functional, Mesocricetus auratus; in short: as §1
Syrian golden hamster [20] = test: Antidyslipidemic activity in high fructose and high-fat diet fed dyslipidemic Syrian golden hamster model assessed as reduction in cholesterol level at 25 mg/kg/day for 7 days; type: functional, Mesocricetus auratus; set-up: scale not given: the % may be the effect or the level left
Mus musculus [21] = test: Antihyperglycemic activity in diabetic C57BL/KsJ db/db mouse model assessed as reduction in hyperglycemia at 25 mg/kg, po qd for 10 days; type: functional; set-up: scale not given: the % may be the effect or the level left
In short: (§4)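 db/db mice (C57BL/KsJ, 12−18 weeks, 40−50 g, glucose 200−350 mg/dL), housed at 23 ± 2.0 °C on a 12 h light cycle. Oral dosing daily for 10 days. Blood glucose checked each morning through day 9. Body weight recorded daily from day 1 to day 10. Mean % change versus vehicle, 5 mice per group; Student t test.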

Syrian golden hamster [22] = test: Antidyslipidemic activity in high fructose and high-fat diet fed dyslipidemic Syrian golden hamster model assessed as increase in HDL-cholesterol level at 25 mg/kg/day for 7 days; type: functional, Mesocricetus auratus
Mus musculus [23] = test: Antihyperglycemic activity in diabetic C57BL/KsJ db/db mouse model assessed as reduction in plasma insulin level in hyperglycemia at 25 mg/kg, po qd for 10 days; type: functional; set-up: scale not given: the % may be the effect or the level left
In short: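 db/db mice dosed orally every day for 10 days. On day 11, retro-orbital blood was drawn and plasma insulin measured. Mean % change versus vehicle-treated control, 5 mice per group; Student t test.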

Mus musculus [24] = test: Antidyslipidemic activity in diabetic C57BL/KsJ db/db mouse model assessed as reduction in plasma triglyceride level at 25 mg/kg, po qd for 10 days; type: functional; set-up: scale not given: the % may be the effect or the level left
In short: (§5)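 db/db mice (blood glucose 200−350, TG 170−250, cholesterol 170−250, HDL-C 32−40 mg/dL) dosed orally at 25 mg/kg daily for 10 days; retro-orbital blood taken on day 11 for plasma TG, cholesterol and HDL-C (and HDL-C/CHOL ratio); mean % change versus vehicle control, 5 mice per group; Student t test.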

Mus musculus [25] = test: Antidyslipidemic activity in diabetic C57BL/KsJ db/db mouse model assessed as reduction in plasma cholesterol level at 25 mg/kg, po qd for 10 days; type: functional; set-up: scale not given: the % may be the effect or the level left; in short: as §5
Mus musculus [26] = test: Antihyperglycemic activity in diabetic C57BL/KsJ db/db mouse model assessed as improvement in glucose tolerance in hyperglycemia at 25 mg/kg, po qd for 10 days; type: functional
In short: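 Male/female C57BL/KsJ db/db mice, 12−18 weeks, 40−50 g, selected for glucose 200−350 mg/dL. Oral dosing daily for 10 days. OGTT on day 10 after an overnight fast: compound at −30 min, then 3 g/kg oral glucose at 0 min. Glucose read at 30, 60, 90 and 120 min. AUC taken versus vehicle, 5 mice per group.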

Mus musculus [27] = test: Antidyslipidemic activity in diabetic C57BL/KsJ db/db mouse model assessed as increase in plasma HDL-cholesterol level at 25 mg/kg, po qd for 10 days; type: functional; in short: as §5
Mus musculus [28] = test: Antidyslipidemic activity in diabetic C57BL/KsJ db/db mouse model assessed as increase in plasma HDL-C/cholesterol ratio at 25 mg/kg, po qd for 10 days; type: functional; in short: as §5
Mus musculus [29] = test: Reduction in body weight in diabetic C57BL/KsJ db/db mouse model in hyperglycemia at 25 mg/kg, po qd for 10 days relative to untreated control; type: functional; in short: as §4

With CC(C)OC(=O)C(C)(C)Oc1ccc(C(=O)c2ccc(Cl)cc2)cc1 [FENOFIBRATE] the Activity (Syrian golden hamster [1]) was 32.3%, the Activity (Rattus norvegicus [2]) was 18.9% and the Activity (Rattus norvegicus [3]) was “inactive”. The Activity (Syrian golden hamster [4]) was 24.7%, the Activity (Syrian golden hamster [5]) was 26.8% and the Activity (Syrian golden hamster [6]) was “Active”. For the same compound, the Activity (Rattus norvegicus [7]) was 6.43%, the Activity (Syrian golden hamster [8]) was 30.2% and the Activity (Rattus norvegicus [9]) was 32.9%. The Activity (Syrian golden hamster [10]) was 56.3%, the Activity (Syrian golden hamster [11]) was 25.5% and the Activity (Syrian golden hamster [12]) was 22.1%. For the same compound, the Activity (Rattus norvegicus [13]) was 30.3%, the Activity (Syrian golden hamster [14]) was 53.4% and the Activity (Syrian golden hamster [15]) was 10.2%. The Activity (Rattus norvegicus [16]) was 1.47%, the Activity (Syrian golden hamster [17]) was 22.2% and the Activity (Syrian golden hamster [18]) was 6.78%. It also gave an Activity (Syrian golden hamster [19]) of 9.68%.

Work on CC(C)(C)NC[C@@H](O)COc1ccc2c(=O)cc(-c3cc(OCc4ccccc4)cc(OCc4ccccc4)c3)oc2c1 yielded an Activity (Syrian golden hamster [20]) of 5.52%, an Activity (Mus musculus [21]) of 34.1% and an Activity (Syrian golden hamster [5]) of 9.78%. It also gave an Activity (Syrian golden hamster [22]) of 7.08%, an Activity (Mus musculus [23]) of 18% and an Activity (Syrian golden hamster [11]) of 8.4%. For the same compound, the Activity (Mus musculus [24]) was 14.1%, the Activity (Mus musculus [25]) was 15.9% and the Activity (Mus musculus [26]) was 33.3%. The Activity (Mus musculus [27]) was 8.3%, the Activity (Syrian golden hamster [18]) was 3.73% and the “Percent increase in HDL-C/cholesterol ratio vs vehicle” value (Mus musculus [28]) was 28.8. For the same compound, the Activity (Mus musculus [29]) was “inactive”.
